Measurements reported in the RNAGym collection of RNA variant scans (doi:10.1038/s41586-018-0170-7).

B1: tRNA (parent)
chain: GUUCCGUUGGCGUAAUGGUAACGCGUCUCCCUCCUAAGGAGAAGACUGCGGGUUCGAGUCCCGUACGGAACG

Variants of: B1
Experiment: yeast fitness, log relative to wild type (ln ratio); higher = fitter; tRNA-Arg(CCU), competitive growth, 37 C, 1 M NaCl
Method in brief: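 A combinatorial tRNA-Arg(CCU) variant library was carried on a HIS3 centromeric plasmid in BY4742 lacking the chromosomal gene, from two independent transformations. Pools grew 4 generations in SC-HIS at 30 °C, then ~6.5 generations (~26.5 h) in SC-HIS 1M NaCl at 37 °C, with three outputs per input. Variants were counted by 125 bp paired-end Illumina sequencing. Fitness is ln of each genotype's generations (OD-scaled log2 output/input frequency, inverse-variance weighted across replicates) over the wild-type's.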

| Variant | yeast fitness (ln) |
| --- | --- |
| G6A C27U C66A A69G A70G C71U | -0.288 |
| G6U C27U A43C C46U C66U A69G A70G C71U | -0.444 |
| G6U A43C C66U C71U | -0.422 |
| G6A C27U C46U C66A C71U | -0.148 |
| G6A C66A | -0.163 |
| G6A C66U | -0.0046 |
| G6A C27U C66U A69G | -0.0541 |
| G6U C27U A70U C71U | -0.27 |
| G6U A43C C66A A70U C71U | -0.29 |
| G6U C27U C66A A70G C71U | -0.294 |
| G6U C27U C46U C66A A70U | -0.084 |
| G6U C27U C46U C66A A70G | -0.04 |
| G6U C27U C46U C66A A69G C71U | -0.507 |
| G6U C27U C66A A69G A70U C71U | -0.378 |
| G6A C27U A70G C71U | -0.291 |
| G6A C46U A69G A70G C71U | -0.146 |
| G6U C27U A43C C46U C66U C71U | -0.355 |
| G6U C27U C46U C71U | -0.205 |
| G6U C27U C46U | -0.174 |
| G6U C27U A43C C46U A70G C71U | -0.337 |
| G6A C46U C66A A69G A70G C71U | -0.185 |
| G6U A43C C46U C66U A69G A70U | -0.347 |
| G6U A43C C46U C66U A69G A70G | -0.313 |
| G6U C27U A43C C46U A69G C71U | -0.339 |

| Variant | yeast fitness (ln) |
| --- | --- |
| G6U C27U C46U C66U A69G A70G C71U | -0.321 |
| G6U C27U C66U A69G | -0.276 |
| G6U C27U A43C C46U C66U A70G | -0.255 |
| G6U C27U A43C C46U C66U A70U | -0.322 |
| G6U C27U A43C C46U A70G | -0.248 |
| G6U C27U A43C C46U A70U | -0.206 |
| G6U A43C A70G C71U | -0.249 |
| G6U A43C A70U C71U | -0.287 |
| G6U C27U A43C C46U C66A A70G C71U | -0.211 |
| G6U C27U C46U C66A A69G | -0.0559 |
| G6U C27U A43C C66U | -0.227 |
| G6U C27U A43C C66A | -0.0198 |
| G6A C46U C66U C71U | -0.0146 |
| G6A C27U A69G A70U C71U | -0.416 |
| G6U A43C C66U A70U C71U | -0.481 |
| G6A C66U A70G | -0.00631 |
| G6A C66U A70U | -0.0184 |
| G6A C27U C46U | -0.149 |
| G6A C27U C46U C66A A69G A70G C71U | -0.221 |
| G6U A43C C46U C66A C71U | -0.0527 |
| G6U C27U A43C A70G C71U | -0.348 |
| G6A C27U C66U A69G C71U | -0.594 |
| G6U A70U | -0.0758 |
| G6U A70G | -0.221 |

| Variant | yeast fitness (ln) |
| --- | --- |
| G6U C27U A43C C46U C66A A69G A70G C71U | -0.312 |
| G6U A69G A70U C71U | -0.394 |
| G6U C27U A43C C46U C66A A70U C71U | -0.357 |
| G6U A43C A69G A70G C71U | -0.327 |
| G6U A43C C66A A69G A70U C71U | -0.39 |
| G6U C27U A43C C46U A69G A70G C71U | -0.356 |
| G6A C46U | -0.0181 |
| G6U C27U C66A A70G | -0.0711 |
| G6U C27U C66A A70U | -0.17 |
| G6U A43C C66A A69G | -0.0712 |
| G6A C27U C46U A69G C71U | -0.252 |
| G6U C27U A43C C66A A70U C71U | -0.477 |
| G6A C27U C66A A69G A70U C71U | -0.0879 |
| G6A C66U A69G A70U C71U | -0.447 |
| G6U C27U A43C C66A A69G C71U | -0.333 |
| G6U C27U A43C | -0.197 |
| G6U C27U A43C C66U A69G A70G C71U | -0.473 |
| G6U A43C C46U C66U A70G C71U | -0.295 |
| G6A C27U C66A A69G A70U | -0.243 |
| G6A C46U C66U A70G | -0.0166 |
| G6A C46U C66U A70U | -0.00103 |
| G6U C27U C66A A69G A70U | -0.213 |
| G6U C27U C66A A69G A70G | -0.35 |
| G6A C66U A69G C71U | -0.085 |

| Variant | yeast fitness (ln) |
| --- | --- |
| G6U A43C C46U C71U | -0.193 |
| G6A C27U C46U C66U A70G C71U | -0.387 |
| G6U C27U C46U A69G | -0.15 |
| G6A C66A C71U | -0.0747 |
| G6U A43C C71U | -0.253 |
| G6A C27U A43C C66U C71U | -0.264 |
| G6U A43C C66A A69G A70G C71U | -0.299 |
| G6A C27U C46U C71U | -0.176 |
| G6U A70G C71U | -0.153 |
| G6A C27U C46U C66U A69G C71U | -0.446 |
| G6A C27U A69G A70U | -0.243 |
| G6A C27U A69G A70G | -0.12 |
| G6U A43C C46U A70G C71U | -0.256 |
| G6U A43C C46U A69G | -0.176 |
| G6A C27U C46U C66U A70G | -0.0516 |
| G6A C27U C46U C66U A70U | -0.0845 |
| G6A C27U C46U C66A A70G | -0.218 |
| G6A C27U C46U C66A A70U | -0.102 |
| G6U C27U C66A A69G C71U | -0.806 |
| G6U C27U C46U C66A A69G A70U C71U | -0.328 |
| G6A C27U A43C C66U A70U C71U | -0.441 |
| G6A C27U C66U A70U | -0.188 |
| G6A C27U C66U A70G | -0.0946 |
| G6U C27U A43C C46U C71U | -0.254 |

| Variant | yeast fitness (ln) |
| --- | --- |
| G6U A43C C66U A70G | -0.273 |
| G6U A43C C66U A70U | -0.301 |
| G6U C27U A69G A70G C71U | -0.394 |
| G6U C27U A43C C66U A70G | -0.407 |
| G6U C27U A43C C66U A70U | -0.259 |
| G6A C27U C66U C71U | -0.171 |
| G6U A43C C46U C66A A70G C71U | -0.227 |
| G6U C27U C46U A70G | -0.15 |
| G6U C27U C46U A70U | -0.167 |
| G6U A69G C71U | -0.233 |
| G6A C27U C46U A70U C71U | -0.218 |
| G6A C27U C46U C66U A70U C71U | -0.237 |
| G6U C27U A43C A70U | -0.309 |
| G6U C27U A43C A70G | -0.282 |
| G6U A69G | -0.234 |
| G6A C27U C66U A70G C71U | -0.249 |
| G6A C27U C71U | -0.204 |
| G6A C27U C66U A69G A70U C71U | -0.462 |
| G6A C27U C46U A69G A70U | -0.257 |
| G6A C27U C46U A69G A70G | -0.237 |
| G6U A43C C66U A69G A70G C71U | -0.442 |
| G6U C27U A43C A69G A70G C71U | -0.49 |
| G6A C66A A70U C71U | -0.241 |
| G6U A43C C46U A70U | -0.173 |

| Variant | yeast fitness (ln) |
| --- | --- |
| G6U A43C C46U A70G | -0.164 |
| G6A C46U C66U A69G | -0.0205 |
| G6U A43C C46U C66A A70U C71U | -0.214 |
| G6U A43C C46U C66A A69G A70U C71U | -0.314 |
| G6U C27U A43C C46U A69G | -0.268 |
| G6U A43C C66U A69G A70U C71U | -0.393 |
| G6U C27U C46U C66A | -0.00348 |
| G6U C27U C46U C66U | -0.209 |
| G6A C27U C46U A69G A70G C71U | -0.219 |
| G6A C46U A69G C71U | -0.109 |
| G6A C27U A43C C66U A70U | -0.169 |
| G6U C27U C46U C66U A70U C71U | -0.336 |
| G6U A43C C46U C66A | -0.00135 |
| G6U A43C C46U C66U | -0.258 |
| G6A C27U C66U A69G A70U | -0.214 |
| G6A C27U C66U A69G A70G | -0.368 |
| G6U C27U A69G A70U C71U | -0.513 |
| G6U C27U C46U C66U A69G A70G | -0.318 |
| G6U C27U C46U C66U A69G A70U | -0.308 |
| G6U C27U C46U A69G A70U | -0.292 |
| G6U C27U C46U A69G A70G | -0.192 |
| G6U C27U C46U C66A A70U C71U | -0.213 |
| G6A C66A A70U | -0.158 |
| G6A C66A A70G | -0.0871 |

| Variant | yeast fitness (ln) |
| --- | --- |
| G6U A43C C66U A69G C71U | -0.394 |
| G6U C27U A43C C66A C71U | -0.425 |
| G6U C27U C66U A69G A70U C71U | -0.416 |
| G6A C46U A70U C71U | -0.15 |
| G6U C27U C66A A69G | -0.0157 |
| G6U C27U C66A C71U | -0.109 |
| G6A C66U A70U C71U | -0.462 |
| G6U A43C C46U C66U A70U | -0.234 |
| G6U A43C C46U C66U A70G | -0.205 |
| G6U A43C C46U C66A A69G | 0.0709 |
| G6U C27U A43C A70U C71U | -0.445 |
| G6A C27U A70U C71U | -0.227 |
| G6U A43C A70U | -0.164 |
| G6U A43C A70G | -0.296 |
| G6A C27U A70U | -0.17 |
| G6A C27U A70G | -0.148 |
| G6U C27U C46U C66U A70G C71U | -0.245 |
| G6A C27U C66U A69G A70G C71U | -0.256 |
| G6A C66U C71U | -0.0335 |
| G6U | -0.0403 |
| G6A C46U A69G | -0.469 |
| G6A C46U C66A A70G C71U | -0.169 |
| G6A C46U C66U A69G A70G | -0.0235 |
